PRMT1 FP inh – blocks human protein arginine methyltransferase 1. Q99873. recombinant PRMT1, activity-based probe fluorescence polarization. inhibition, % at 2.79 µM. actives 1.3% (n = 370,000). AID 652257;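 active = inhibition above about 21% made by adding two undisclosed values, limit read from the data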
ABHD5 PLIN5 PPI – blocks binding of human ABHD5 to perilipin-5; Q00G26+Q8WTS1; Split G. princeps luciferase complementation, luminescence, 4 h; inhibition, % at 4 µM; actives 0.78% (n = 360,000);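 active = inhibition above the mean inhibition across every tested compound plus 3 SD, cut at about 22% in these data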;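 note: 0% = DMSO only wells and the 100% control is not disclosed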
A3A deaminase – human APOBEC3A DNA deaminase inhibition. P31941. recombinant A3A, FAM/TAMRA ssDNA deamination fluorescence. inhibition, % at 20 µM. actives 0.41% (n = 330,000). AID 493011;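 active = at least 40% inhibition at 20 µM here, with at most 30% in a related deaminase screen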;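 note: plate controls were A3A with DMSO for no effect and wells lacking A3A enzyme for full effect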
Target sequence (P31941 whole entry, looked up): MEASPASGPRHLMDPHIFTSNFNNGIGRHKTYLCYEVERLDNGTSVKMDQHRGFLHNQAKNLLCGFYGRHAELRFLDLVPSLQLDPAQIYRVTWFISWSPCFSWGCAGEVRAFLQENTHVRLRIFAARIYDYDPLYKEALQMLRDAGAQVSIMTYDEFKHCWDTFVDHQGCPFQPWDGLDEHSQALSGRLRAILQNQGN
NS3 helicase inh – inhibitors of Hepatitis C virus NS3 helicase | AID 1800 | actives 0.56% (n = 290,000) | inhibition, % at 10.9 µM | NS3 helicase DNA unwinding, Cy5 molecular beacon fluorescence;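 active = inhibition above the mean of all tested compounds plus 3 SD, set per campaign, cut at about 35% in these data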;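 note: 0% = DMSO wells and 100% = thioflavine S control wells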
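Compound dosing – single dose, 10.9 µM nominal final, DMSO 0.8% final · System – NS3 helicase fragment of HCV · Buffer or medium – MOPS pH 6.5, MgCl2, DTT, Tween20, BSA · Signal – Cy5 beacon fluorescence read at start and 1 h · Also added – annealed dual-labelled DNA beacon duplex, ATP-started · Schedule – 1 h at 25 °C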
core dimer inh – HCV core protein dimerization inhibition | TR-FRET GST/Flag-core106 dimerization, 1536-well | inhibition, % at 5 µM | actives 0.33% (n = 300,000);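 active = inhibition above the mean of all tested compounds plus 3 SD, set per screening campaign, cut at about 45% in these data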
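test system = GST/Flag-tagged HCV core106 proteins | probe or stimulus = Eu donor and XL665 acceptor anti-tag antibodies | times = compound-protein-antibody incubation 4 h at 22.5 °C | signal = TR-FRET, excitation 340 nm, emission 617 and 671 nm | measure = percent inhibition of core106 dimerization signal | controls = wells lacking GST-core106 and wells with excess unlabelled core106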
APOBEC3G inh – inhibitors of human APOBEC3G DNA deaminase; inhibition, % at 20 µM; AID 493012; Q9HC16; recombinant A3G, ssDNA deamination FAM/TAMRA fluorescence; actives 0.28% (n = 330,000);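 active = inhibition of at least 40% at 20 µM, with no more than 30% in the related APOBEC3A deaminase screen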;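 note: plate controls were DMSO wells with A3G for no effect and wells lacking A3G enzyme for full effect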
Target sequence (Q9HC16 whole entry, looked up): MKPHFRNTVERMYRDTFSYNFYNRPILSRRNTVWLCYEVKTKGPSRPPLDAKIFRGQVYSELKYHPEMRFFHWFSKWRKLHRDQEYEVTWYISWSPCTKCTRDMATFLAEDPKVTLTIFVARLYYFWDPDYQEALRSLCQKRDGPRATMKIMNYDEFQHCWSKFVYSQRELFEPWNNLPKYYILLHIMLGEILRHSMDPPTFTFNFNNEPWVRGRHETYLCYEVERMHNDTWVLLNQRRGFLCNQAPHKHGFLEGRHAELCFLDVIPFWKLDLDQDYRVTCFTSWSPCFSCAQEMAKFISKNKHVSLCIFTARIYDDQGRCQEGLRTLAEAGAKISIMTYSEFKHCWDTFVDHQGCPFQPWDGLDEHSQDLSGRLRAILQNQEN
APOBEC3A confirm – confirmation of human APOBEC3A DNA deaminase inhibitors. shares compounds with A3A deaminase. recombinant A3A, ssDNA deaminase UDG fluorescence assay. inhibition, % at 20 µM. actives 63% (n = 1,400). AID 493151;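 active = inhibition reaching a set limit, 80% of the first screen's cutoff, at 20 µM in any replicate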;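 note: plate controls were DMSO wells with A3A for no effect and wells lacking A3A enzyme for full effect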
UDG A3A counter – UDG inhibition in APOBEC3A counter-screen; AID 504714; UDG counterscreen, FAM/TAMRA uracil oligo fluorescence; shares compounds with A3A deaminase; 1,000 tested, under 10 active; inhibition, % at 20 µM; call rule not given here
APOBEC3G confirm – confirmation of human APOBEC3G DNA deaminase inhibitors | shares compounds with APOBEC3G inh | recombinant A3G ssDNA deaminase, UDG/FAM-TAMRA fluorescence | inhibition, % at 20 µM | actives 72% (n = 890);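 active = inhibition reaching a set limit in any replicate at 20 µM, the limit being 80% of the first screen's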
UDG A3G counter – E. coli UDG inhibition in APOBEC3G counter-screen. shares compounds with APOBEC3G inh. UDG counterscreen, FAM/TAMRA oligo fluorescence. inhibition, % at 20 µM. 710 tested, under 10 active;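 active = compounds giving 40% or more inhibition at 20 µM in any one of the three replicates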;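 note: plate controls were DMSO wells with UDG and oligo for no effect and DMSO wells lacking both for full effect; inhibitors lower the FAM signal released by uracil excision and alkaline cleavage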
Target sequence (P12295 whole entry, looked up): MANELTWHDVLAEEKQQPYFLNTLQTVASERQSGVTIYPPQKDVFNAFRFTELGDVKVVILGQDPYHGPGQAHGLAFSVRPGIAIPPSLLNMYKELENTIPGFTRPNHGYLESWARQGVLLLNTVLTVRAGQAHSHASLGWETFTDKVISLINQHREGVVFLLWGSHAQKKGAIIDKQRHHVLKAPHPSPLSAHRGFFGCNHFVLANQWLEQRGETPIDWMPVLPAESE
ABHD5 PLIN5 conf – ABHD5-PLIN5 interaction inhibition, confirmed; shares compounds with ABHD5 PLIN5 PPI; biochemical ABHD5-PLIN5 interaction, luminescence; inhibition, % at 4 µM; actives 67% (n = 2,200); in the data active = inhibition above about 23%;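 note: 0% = DMSO vehicle wells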
HNF4 split-luc – active in HNF4 split-luciferase counter-screen for ABHD5-PLIN5 inhibitors. shares compounds with ABHD5 PLIN5 PPI. actives 77% (n = 2,200). inhibition, % at 4 µM. HNF4 dimerization, luminescence, biochemical;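 active = mean inhibition across replicate wells exceeding the computed hit threshold, cut at about 13% in these data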;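 note: light from luciferase halves that rejoin when HNF4 fusion proteins dimerize; 0% = DMSO only wells and the 100% control is not given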
PRMT1 confirm – confirmation of human PRMT1 inhibitors; AID 687036; actives 42% (n = 3,300); shares compounds with PRMT1 FP inh; recombinant His-PRMT1, activity-based probe fluorescence polarization; inhibition, % at 2.79 µM;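 active = mean inhibition across replicates above the hit cutoff derived for the earlier primary screen, cut at about 22% in these data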
* marks the source's active call; other numbers are inactive results; . = no result shown. Shown are actives, neighbours in structure and some others; about 2.9% of the full set was active somewhere.

SMILES | PRMT1 FP inh | ABHD5 PLIN5 PPI | A3A deaminase | NS3 helicase inh | core dimer inh | APOBEC3G inh | others
CC(C)N(C(=O)CCl)c1ccccc1 | 0.8 | 2.0 | . | . | . | .
CCN(CC)c1ccc(N=Cc2c(O)n(CCc3ccc(OC)c(OC)c3)c(=O)[nH]c2=O)cc1 | 6.3 | 1.7 | . | 21.3 | 3.5 | .
COc1cc(C2c3cc4c(c(O)c3CC3COC(=O)C32)OCO4)cc(OC)c1OC (stereo not drawn) | 0.6 | -3.7 | . | . | . | .
Cc1ccc(-n2c(O)c(/C=N/Nc3ccccc3)c(=O)[nH]c2=O)cc1C | 7.6 | . | -3.0 | 7.7 | -1.4 | 5.0
CC(C)(C)c1ccc(CSc2cnn(C(C)(C)C)c(=O)c2Cl)cc1 | -0.2 | -4.2 | -2.8 | -10.0 | -0.8 | -6.1
O=C(NCCN1CCC2(CC1)C(=O)NCN2c1ccccc1)c1ccccc1F | -1.1 | . | . | . | . | .
CC(C)(C)NC(=O)C1CN=C(c2ccccc2)c2cc(Cl)ccc2N1C(=O)C1CCC1 (stereo not drawn) | -2.3 | . | . | . | . | .
O=[N+]([O-])c1cc([As](=O)(O)O)ccc1O | 3.5 | -12.6 | 82.9* | . | 5.1 | 5.8 | APOBEC3A confirm=50.7*;UDG A3A counter=-1.0
O=c1[nH]c2ccccc2n1C1CCN(C(CCc2ccccc2)c2nnnn2C2CCCCC2)CC1 (stereo not drawn) | 1.0 | 4.8 | . | . | . | .
Cc1ccc(N2C(=O)CC(=O)NC2=O)cc1 | 4.0 | 20.6 | -4.2 | -3.8 | -0.6 | -12.6
COc1ccc(N/N=C/c2c(O)n(-c3ccc(C)c(C)c3)c(=O)[nH]c2=O)cc1 | 6.8 | 17.1 | -2.4 | 10.6 | -38.8 | 51.3* | APOBEC3G confirm=16.5;UDG A3G counter=1.8
Cc1nn(CCC#N)c2c1P(=S)(N1CCCC1)OC(c1ccc(F)cc1)=N2 (stereo not drawn) | 76.6* | -3.3 | 2.3 | -21.5 | 1.4 | 66.9* | APOBEC3G confirm=67.2*;PRMT1 confirm=43.6*
COc1ccccc1[As](=O)(O)CC(O)COc1ccc(Cl)cc1Cl (stereo not drawn) | -1.7 | . | -2.2 | 3.8 | -0.7 | -2.3
c1cncc(C2Nc3cccc4cccc(c34)N2)c1 | 12.1 | -8.3 | 22.4 | -9.3 | 1.9 | 44.7* | APOBEC3G confirm=63.9*
CN(C)c1ccc(/C=C/[N+](=O)[O-])cc1 | -7.0 | 71.3* | -5.9 | -1.0 | 4.0 | -6.3 | ABHD5 PLIN5 conf=85.5*;HNF4 split-luc=82.5*
CCc1ccc(OCC(=O)N2CCN(Cc3ccc4c(c3)OCO4)CC2)cc1 | 2.0 | -1.6 | -2.8 | -7.6 | 5.5 | -5.4
O=C1c2cccc3cccc(c23)C(=O)N1/N=C/c1c(O)n(-c2ccccc2)c(=O)[nH]c1=O | 4.4 | 24.3* | 9.1 | 3.7 | -4.2 | -2.8 | ABHD5 PLIN5 conf=12.8;HNF4 split-luc=17.8*
O=C(O)c1cccc2nc3ccccc3nc12 | -2.9 | -3.0 | 3.2 | 3.9 | -4.1 | 72.5* | APOBEC3G confirm=24.3*;UDG A3G counter=2.3
Nc1ccc([As](=O)(O)O)cc1 | -0.1 | -6.0 | -4.8 | 7.1 | 7.6 | -6.0
O=C1CC(=O)N(c2ccccc2)C(=O)N1 | 1.0 | 29.0* | . | . | . | . | ABHD5 PLIN5 conf=5.2;HNF4 split-luc=23.9*
C[N+](C)(C)CCc1ccc(O)cc1 | -8.9 | -4.0 | 65.3* | 7.4 | -0.9 | 24.8 | APOBEC3A confirm=77.5*;UDG A3A counter=3.1
C/C(=C\c1ccc(N(C)C)cc1)[N+](=O)[O-] | 2.4 | 65.1* | 1.5 | -15.4 | -1.9 | -2.1 | ABHD5 PLIN5 conf=99.2*;HNF4 split-luc=98.2*
COc1ccc(N/N=C/c2c(O)n(-c3cccc(C)c3)c(=O)[nH]c2=O)cc1 | 7.9 | 9.0 | 0.4 | 12.8 | -7.9 | 54.2* | APOBEC3G confirm=24.1*;UDG A3G counter=-4.4
O=C1NC(=O)C(Sc2ccccc2[N+](=O)[O-])C(=O)N1 | 56.5* | -4.3 | -3.0 | 1.5 | -9.3 | 46.2* | APOBEC3G confirm=63.4*;UDG A3G counter=-3.8
COC(=O)C1=C(c2ccccc2)C[C@@H]2CC[C@H]1N2C(=O)NCc1cccc2ccccc12 | -2.2 | -0.9 | 3.5 | . | 7.2 | -5.0
SMILES | PRMT1 FP inh | ABHD5 PLIN5 PPI | A3A deaminase | NS3 helicase inh | core dimer inh | APOBEC3G inh | others
COc1ccc(N2C(=O)NC(=O)/C(=C/c3cccc(OC(=O)c4cccs4)c3)C2=O)cc1Cl | 5.1 | . | -3.3 | 15.1 | 3.9 | -5.0
CC[C@]12C=CCN3CCC4(c5cc(Br)c(OC)cc5N(C)C4[C@@](O)(C(=O)OC)[C@@H]1OC(C)=O)C32 (stereo partly drawn) | -1.1 | 4.2 | 62.4* | -1.1 | 4.8 | 16.4 | APOBEC3A confirm=69.9*;UDG A3A counter=-4.1
CCN(CC)S(=O)(=O)c1ccc(N=Cc2c(O)n(-c3ccccc3)c(=O)[nH]c2=O)cc1 | 5.7 | 8.6 | -4.2 | 2.2 | -1.2 | -5.6
Cc1ccc(C2=NC(C)(C)N3C2C3c2ccc([N+](=O)[O-])cc2)cc1 (stereo not drawn) | 0.4 | -9.1 | -0.9 | -5.5 | -10.8 | -5.2
O=c1[nH]c(=O)n(-c2cccc3ccccc23)c(O)c1/C=N/N1CCCCCC1 | 0.0 | -4.5 | -1.6 | 6.1 | -1.6 | 67.8* | APOBEC3G confirm=-3.6;UDG A3G counter=1.3
O=C1C=CC(=O)C=C1 | 0.3 | -6.8 | 5.3 | . | . | 81.7* | APOBEC3G confirm=88.3*;UDG A3G counter=-2.8
c1ccc(-c2nc3ccccc3nc2-c2ccc(CN3CCC(n4nnc5ccccc54)CC3)cc2)cc1 | -1.9 | . | . | . | . | .
CC1CCC(C(C)C)C(OC(=O)Cn2c(COc3ccccc3)[n+](C)c3ccccc32)C1 (stereo not drawn) | 4.6 | 28.6* | 12.9 | -53.1 | -4.6 | 3.6 | ABHD5 PLIN5 conf=12.0;HNF4 split-luc=7.7
CC1CCN(C(CC(=O)c2ccccc2)C(=O)c2ccccc2)CC1 (stereo not drawn) | 72.2* | 41.8* | . | . | . | . | ABHD5 PLIN5 conf=64.2*;HNF4 split-luc=102.9*
COC(=O)c1c2[n+](cc3cc(OC)c(OC)cc13)CCc1cc(OC)c(OC)cc1-2 | -2.7 | -3.5 | 7.8 | . | -8.2 | 7.8

Screening data deposited in PubChem BioAssay by several laboratories.
